Measured values reported in ChEMBL document CHEMBL3271979, “Inhibition of solid tumors by nitrosoureas. 1. Lewis lung carcinoma” (1977).
Calls of active or inactive are those of the source. The calls are words filed in the database; no cut-off is given here.

Assays:
[1] = Antitumor activity against mouse early Lewis lung carcinoma allografted in BDF1 mouse assessed as time delay in tumor growth at 315 mg/kg, ip administered as single dose on 1 or 2 days post-tumor implantation; format: functional; conditions: route intraperitoneal
Outline: (§1)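 BDF1 mice (C57Blk/6 × DBA/2) implanted sc by trocar with ~40 mg Lewis lung tumor fragments from bacteriologically sterile donors. A single ip dose was given on day 1 or 2, as a solution or suspension in water or saline with suspending agent, at ≤0.5 ml. Tumors were measured by caliper at least twice weekly, with weight = ab²/2. Delay was taken as the days for the tumor to reach 1 g.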

[2] = Antitumor activity against mouse advanced Lewis lung carcinoma allografted in BDF1 mouse assessed as increase in host life span at 316 mg/kg, ip administered as single dose on 7th day post-tumor implantation; format: functional; conditions: route intraperitoneal
Outline: (§2)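 BDF1 mice (C57Blk/6 × DBA/2) implanted sc by trocar with about 40 mg Lewis lung tumor fragments from bacteriologically sterile donors. Advanced-disease groups held tumors of about 400 mg by day 6-7, sized by caliper (w = ab²/2). Single ip injection on day 7, in water or saline vehicle, at or below the LD10 in normal mice. Tumors measured at least twice weekly.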

[3] = Antitumor activity against mouse early Lewis lung carcinoma allografted in ip dosed BDF1 mouse assessed as disease cure administered as single dose on 1 or 2 days post-tumor implantation measured for 80 days post-drug treatment; format: functional
Outline: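 BDF1 mice implanted sc by trocar with ~40 mg Lewis lung fragments from sterile donor tumors. A single ip dose was given on day 1 or 2 after implant, in water or saline vehicle. Cures were scored in animals observed for at least 80 days after treatment. Drug-toxicity controls were matched non-tumor-bearing mice monitored for body weight and deaths.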

Mus musculus [4] = test: Antitumor activity against mouse advanced Lewis lung carcinoma allografted in ip dosed BDF1 mouse assessed as disease cure administered as single dose on day 6 or 7 post-tumor implantation; format: functional, organism-based
Outline: (§3)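 BDF1 mice (C57Blk/6 × DBA/2) implanted sc by trocar with Lewis lung tumor fragments of about 40 mg, taken only from bacteriologically sterile donor tumors. Mice bearing tumors of about 400 mg (day 6-7) were selected. Each received a single ip dose on day 7, at or below the LD10 in normal mice. Groups were of 10 mice. Tumor weight was taken from calipers as w = ab²/2, measured at least twice weekly. Matched non-tumor mice served as toxicity controls.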

[5] = Antitumor activity against mouse early Lewis lung carcinoma allografted in BDF1 mouse assessed as increase in host life span at 210 mg/kg, ip administered as single dose on 1 or 2 days post-tumor implantation; format: functional; conditions: route intraperitoneal
Outline: (§4)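 BDF1 mice (C57Blk/6 × DBA/2) implanted sc by trocar with ~40 mg Lewis lung tumor fragments from bacteriologically sterile donor tumors. Single ip dose on day 1 or 2, as a solution or suspension in water (CMC or gum acacia) or saline (HPC or Tween 80). Read-out is […]. Same-dose toxicity controls were run in nontumor-bearing mice.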

[6] = Antitumor activity against mouse early Lewis lung carcinoma allografted in BDF1 mouse assessed as increase in host life span at 315 mg/kg, ip administered as single dose on 1 or 2 days post-tumor implantation; format: functional; conditions: route intraperitoneal; outline: as §4
[7] = Antitumor activity against mouse early Lewis lung carcinoma allografted in BDF1 mouse assessed as time delay in tumor growth at 210 mg/kg, ip administered as single dose on 1 or 2 days post-tumor implantation; format: functional; conditions: route intraperitoneal; outline: as §1
Mus musculus [8] = test: Antitumor activity against mouse advanced Lewis lung carcinoma allografted in BDF1 mouse assessed as disease cure at 316 mg/kg, ip administered as single dose on 7th day post-tumor implantation measured for 80 days post-drug treatment; format: functional, organism-based; set-up: dose 316 mg/kg; outline: as §3
Mus musculus [9] = test: Antitumor activity against mouse advanced Lewis lung carcinoma allografted in ip dosed BDF1 mouse assessed as complete regression of established tumor administered as single dose on day 6 or 7 post-tumor implantation; format: functional, organism-based; outline: as §3
[10] = Ratio of ED50 for antitumor activity against mouse L1210 cells allografted in ip dosed mouse to LD10 for mouse
[11] = Antitumor activity against mouse early Lewis lung carcinoma allografted in BDF1 mouse assessed as time delay in tumor growth at 10 mg/kg, ip administered as single dose on 1 or 2 days post-tumor implantation; format: functional; conditions: route intraperitoneal
Outline: (§5)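 Sc trocar implants of about 40 mg Lewis lung fragments in BDF1 mice. A single ip injection was given on day 1 or 2, in water or physiological saline, at ≤0.5 ml. Tumor size came from caliper length and width as w = ab²/2, measured at least twice weekly. Growth delay is the extra days taken to reach 1 g, compared with untreated controls.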

Mus musculus [12] = test: Antitumor activity against mouse advanced Lewis lung carcinoma allografted in BDF1 mouse assessed as disease cure at 22 mg/kg, ip administered as single dose on 7th day post-tumor implantation measured for 80 days post-drug treatment; format: functional, organism-based; set-up: dose 22 mg/kg; outline: as §3
[13] = Antitumor activity against mouse early Lewis lung carcinoma allografted in BDF1 mouse assessed as increase in host life span at 15 mg/kg, ip administered as single dose on 1 or 2 days post-tumor implantation; format: functional; conditions: route intraperitoneal; outline: as §4
[14] = Antitumor activity against mouse early Lewis lung carcinoma allografted in BDF1 mouse assessed as increase in host life span at 10 mg/kg, ip administered as single dose on 1 or 2 days post-tumor implantation; format: functional; conditions: route intraperitoneal
Outline: (§6)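 Early disease: BDF1 mice carrying sc trocar implants of about 40 mg Lewis lung fragments. One ip dose given on day 1 or 2 after implant, in distilled water or saline, at ≤0.5 ml. Endpoints were % increase in life-span of dying animals and delay in days for the primary tumor to reach 1 g. Untreated controls served as reference.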

[15] = Antitumor activity against mouse advanced Lewis lung carcinoma allografted in BDF1 mouse assessed as increase in host life span at 22 mg/kg, ip administered as single dose on 7th day post-tumor implantation; format: functional; conditions: route intraperitoneal; outline: as §2
[16] = Antitumor activity against mouse early Lewis lung carcinoma allografted in BDF1 mouse assessed as time delay in tumor growth at 15 mg/kg, ip administered as single dose on 1 or 2 days post-tumor implantation; format: functional; conditions: route intraperitoneal; outline: as §1
Mus musculus [17] = test: Antitumor activity against mouse advanced Lewis lung carcinoma allografted in BDF1 mouse assessed as disease cure at 44 mg/kg, ip administered as single dose on 7th day post-tumor implantation measured for 80 days post-drug treatment; format: functional, organism-based; set-up: dose 44 mg/kg; outline: as §3
[18] = Antitumor activity against mouse advanced Lewis lung carcinoma allografted in BDF1 mouse assessed as increase in host life span at 44 mg/kg, ip administered as single dose on 7th day post-tumor implantation; format: functional; conditions: route intraperitoneal; outline: as §2
[19] = Antitumor activity against mouse early Lewis lung carcinoma allografted in BDF1 mouse assessed as time delay in tumor growth at 99 mg/kg, ip administered as single dose on 1 or 2 days post-tumor implantation; format: functional; conditions: route intraperitoneal; outline: as §1
[20] = Antitumor activity against mouse early Lewis lung carcinoma allografted in BDF1 mouse assessed as increase in host life span at 148 mg/kg, ip administered as single dose on 1 or 2 days post-tumor implantation; format: functional; conditions: route intraperitoneal; outline: as §4
[21] = Antitumor activity against mouse early Lewis lung carcinoma allografted in BDF1 mouse assessed as time delay in tumor growth at 148 mg/kg, ip administered as single dose on 1 or 2 days post-tumor implantation; format: functional; conditions: route intraperitoneal; outline: as §1
[22] = Antitumor activity against mouse early Lewis lung carcinoma allografted in BDF1 mouse assessed as increase in host life span at 99 mg/kg, ip administered as single dose on 1 or 2 days post-tumor implantation; format: functional; conditions: route intraperitoneal; outline: as §4
[23] = Antitumor activity against mouse early Lewis lung carcinoma allografted in BDF1 mouse assessed as time delay in tumor growth at 11 mg/kg, ip administered as single dose on 1 or 2 days post-tumor implantation; format: functional; conditions: route intraperitoneal; outline: as §5
Mus musculus [24] = test: Antitumor activity against mouse advanced Lewis lung carcinoma allografted in BDF1 mouse assessed as disease cure at 15 mg/kg, ip administered as single dose on 7th day post-tumor implantation measured for 80 days post-drug treatment; format: functional, organism-based; set-up: dose 15 mg/kg; outline: as §3
[25] = Antitumor activity against mouse advanced Lewis lung carcinoma allografted in BDF1 mouse assessed as increase in host life span at 15 mg/kg, ip administered as single dose on 7th day post-tumor implantation; format: functional; conditions: route intraperitoneal; outline: as §2
[26] = Antitumor activity against mouse early Lewis lung carcinoma allografted in BDF1 mouse assessed as increase in host life span at 17 mg/kg, ip administered as single dose on 1 or 2 days post-tumor implantation; format: functional; conditions: route intraperitoneal; outline: as §4
[27] = Antitumor activity against mouse early Lewis lung carcinoma allografted in BDF1 mouse assessed as time delay in tumor growth at 17 mg/kg, ip administered as single dose on 1 or 2 days post-tumor implantation; format: functional; conditions: route intraperitoneal; outline: as §1
[28] = Antitumor activity against mouse early Lewis lung carcinoma allografted in BDF1 mouse assessed as increase in host life span at 11 mg/kg, ip administered as single dose on 1 or 2 days post-tumor implantation; format: functional; conditions: route intraperitoneal; outline: as §6
[29] = Antitumor activity against mouse advanced Lewis lung carcinoma allografted in ip dosed BDF1 mouse assessed as increase in host lifespan administered as single dose on day 6 or 7 post-tumor implantation; format: functional
Outline: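 Advanced Lewis lung model: about 40 mg fragments implanted sc by trocar into BDF1 mice, and mice with tumors of about 400 mg (day 6-7) selected. Tumor weight from calipers, w = ab²/2. Agent given as one ip dose in distilled water or physiological saline. Nontumor-bearing mice received matching doses as toxicity controls.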

CC(C)(C)[C@H]1CC[C@H](NC(=O)N(CCCl)N=O)CC1
Time [1]: 22 days | ILS at 316 mg/kg [2]: 41% | Activity [3]: 10% | Activity (Mus musculus [4]): inactive | ILS at 210 mg/kg [5]: 24% | ILS at 315 mg/kg [6]: 19% | Time [7]: 4.1 days | Activity (Mus musculus [8]): inactive | inhibition (Mus musculus [9]): Active | Ratio [10]: 0.6

O=NN(CCCl)C(=O)NC1CSCSC1
Activity [3]: 10% | Activity (Mus musculus [4]): inactive | Time [11]: 3.5 days | Activity (Mus musculus [12]): inactive | ILS at 15 mg/kg [13]: 42% | ILS at 10 mg/kg [14]: 24% | ILS at 22 mg/kg [15]: 36% | Time [16]: 4.5 days | inhibition (Mus musculus [9]): Active | Ratio [10]: 0.3

C[C@H]1CC[C@H](NC(=O)N(CCF)N=O)CC1
Activity (Mus musculus [17]): inactive | ILS at 44 mg/kg [18]: 94% | Activity [3]: 10% | Time [19]: 2.6 days | Activity (Mus musculus [4]): inactive | ILS at 148 mg/kg [20]: 0% | Time [21]: 1.4 days | ILS at 99 mg/kg [22]: 34% | inhibition (Mus musculus [9]): Active | Ratio [10]: 0.6

O=NN(CCCl)C(=O)NC1CCC(=O)NC1=O (stereo unspecified)
Time [23]: 1.4 days | Activity (Mus musculus [24]): inactive | ILS at 15 mg/kg [25]: 49% | ILS at 17 mg/kg [26]: 28% | Time [27]: 3.8 days | Activity [3]: 10% | Activity (Mus musculus [4]): inactive | ILS at 11 mg/kg [28]: 32% | ILS [29]: >25% | inhibition (Mus musculus [9]): Active | Ratio [10]: 0.4
